# From PubChem BioAssay
# Values without a mark were called inactive. Results filed as inconclusive are left out. Active and inactive are the calls of the source.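 Rule for the calls, unless noted: active = inhibition over a set limit, the all-compound mean plus 3 SD, in both replicate runs; inconclusive = over that limit in just one replicate run; inactive = at or under that limit in both runs.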
# Experiments:
# [1] = S. cerevisiae growth inhibition in permissive medium (OD615), pilot counter-assay for S. cerevisiae lifespan shortening project, permissive growth control (AID 705;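 active = growth inhibition above 25% in both replicates, a cutoff set 3 SD above the mean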); details: OD615, 24 h, at 10 µM, stronger effect = higher value
# In short: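 Test system: Saccharomyces cerevisiae strain carrying genetically modified DeaD replicative-lifespan system; buffer or medium: SC raffinose/galactose permissive medium; dosing: one dose 10 µM, DMSO 0.25% final; times: 24 h exposure, 30 °C; measured by: OD at 615 nm; read-out basis: growth inhibition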
# [2] = S. cerevisiae growth inhibition in restrictive medium, OD615, pilot screen, restrictive growth control, yeast lifespan reduction project (AID 706;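 active = growth inhibition above a set limit, 3 SD over mean compound inhibition, in both replicates, cut at about 43% in these data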;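 note: modified DeaD lifespan yeast strain shifted to restrictive glucose medium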); details: OD615, 48 h, at 10 µM, stronger effect = higher value
# In short: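 material = engineered S. cerevisiae DeaD strain | buffer or medium = glucose-based CSMM-D restrictive medium | dosing = one concentration, 10 µM final, 0.25% DMSO | schedule = 4 h pre-growth plus 48 h compound exposure, 30 °C | detection = OD615 absorbance reading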
# [3] = doxorubicin toxicity protection in MRP-1 cells – H69AR cells, CellTiter-Glo, duplicate, MRP-1 activator project, pilot screen (AID 807;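 active = viability increase at or above a cutoff of the median across tested compounds plus 3 SD, cut at about 8.5% in these data, passing the limit was not always enough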;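 note: compound pretreatment 18-22 h then 72 h combined with doxorubicin; 0% = doxorubicin alone and 100% = vehicle without doxorubicin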); details: H69AR viability with doxorubicin, CellTiter-Glo luminescence; at 10 µM; stronger effect = higher value
# [4] = viability of HCT116 without oncogenic beta-catenin – human colon tumor cells, pilot screen (AID 823;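 active = cell viability at or below a set limit in both duplicate runs, the limit being the all-compound median minus 4 SD, cut at about 23% in these data, passing the limit was not always enough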;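 note: 0% = wells killed by 20 µM Hyamine and 100% = untreated DMSO cell wells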); details: HCT116 beta-catenin knockout viability, CellTiter-Glo, 60 h; at 10 µM; stronger effect = lower value
# [5] = viability of PTEN-null HCT116 cells – cell-based, HCT116 clonal line, CellTiter-Glo, pilot screen (AID 824;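 active = viability at or below 27.92% in each of two runs, the all-compound median minus 4 SD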;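 note: 0% = 20 µM Hyamine control and 100% = vehicle cell control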); details: HCT116 PTEN-deleted viability, 60 h, at 10 µM, stronger effect = lower value
# [6] = RAM pathway blockade in budding yeast – dse1pr::URA3 reporter, 5-FOA selection, pilot screen (AID 869);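 note: 0% = DMSO wells with no growth and 100% = 10 µM 1-NA-PP1 with full growth; RAM network block rescues cells from 5-FOA so hits raise OD615 growth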; details: S. cerevisiae dse1pr::URA3 5-FOA growth, OD615, 2 d; at 10 µM; stronger effect = higher value; strain carries analog-sensitive mutant Cbk1 kinase
# [7] = RAM signaling pathway blockade in yeast – S. cerevisiae, Pdr1DBD-CYC8 efflux-inhibited sensitized strain, primary screen (AID 1298;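 active = RAM network inhibition above 8.4% in each of two replicates, 3 SD over the compound average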;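 note: 0% = DMSO untreated cells without growth and 100% = 10 µM 1-NA-PP1 full growth; higher means more yeast growth rescued from 5-FOA killing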); details: S. cerevisiae cbk1-as DSE1-URA3 strain, 5-FOA growth OD615, 2 d; at 50 µM; stronger effect = higher value
Compound,growth inhibition [1],growth inhibition [2],viability increase [3],viability [4],viability [5],inhibition [6],RAM network inhibition [7]
O=C1N=C(N2CCOCC2)SC1=C1CCCCC1,-8.5%,-2.34%,-2.09%,98%,97.1%,1.17%,1.84%
C=CCOC(=O)C1=C(C)N(C)C(=O)NC1c1cc2c(cc1Br)OCO2 (stereo not drawn),0.155%,-0.035%,-1.27%,88.1%,91.8%,1.38%,5.32%
Cc1cc(C(=O)NCc2cccs2)n(-c2ccccc2)n1,-10.7%,-6.11%,0.91%,102%,90.6%,1.03%,5.86%
O=C(NCc1cccnc1)NC1(C(F)(F)F)Oc2ccc(Cl)cc2O1 (stereo not drawn),-2.96%,-8.97%,-6.19%,52.6%,58.7%,0.4%,0.63%
CCC1CCCCN1C(=O)CSc1nnc(-c2ccc(Cl)cc2)o1 (stereo not drawn),0.365%,-5.16%,0.28%,87%,90.9%,1.89%,5.69%
CCOc1ccc(NC(=O)C2C3C=CC4(CN(C(C(=O)OC)C(C)C)C(=O)C24)O3)cc1 (stereo not drawn),-9.79%,5.85%,-1.43%,108%,102%,1.31%,6.37%
Nc1nc(SCC(=O)N2CCCc3ccccc32)n(-c2ccccc2)n1,-4.37%,0.05%,-4.68%,108%,99.3%,2.67%,6.67%
COc1ccc(N(CC(=O)N2CCc3ccccc3C2)S(=O)(=O)c2c(C)[nH]c(=O)[nH]c2=O)cc1,-5.04%,-13%,-1.83%,110%,99.5%,2.77%,3.41%
Cc1cc(C)n2nc(S(=O)(=O)N(CC(C)C)CC(C)C)nc2n1,3.3%,3.41%,-1.13%,104%,94.2%,1.08%,0.22%
CN(CCCNC(=O)C1CCC(=O)N1Cc1ccc(F)cc1)c1ccccc1 (stereo not drawn),4.99%,-8.76%,-1.51%,95.5%,90.5%,0.54%,0.72%
COc1ccc(S(=O)(=O)N2CCC(C(=O)N3CCOCC3)CC2)cc1OC,-15.4%,-6.63%,-0.87%,91.5%,94.8%,0.825%,2.43%
CCOc1ccccc1NC(=O)C1CCN(S(=O)(=O)c2cccc3cccnc23)CC1,1.06%,-4.09%,-3.97%,85.2%,80.9%,1.24%,1.72%
CC1CCN(c2nc(-c3ccccc3)c(C#N)c(=O)[nH]2)CC1,-10.1%,-13.7%,-0.55%,101%,92.1%,1.46%,2.74%
Cc1ccc2nc(-c3ccccc3)cc(C(=O)O)c2c1,-9.89%,8.96%,-2.12%,95.3%,87.8%,1.46%,3.9%
CCOC(=O)C1C(C)N=C2SCC(=O)N2C1c1cccc(Br)c1 (stereo not drawn),9.43%,51.2% (active),-0.84%,86.4%,93.2%,0.36%,3.99%
CCCCSCc1[nH]c(=O)[nH]c1C(=O)CCCCC(=O)OCC,-12.8%,-1.29%,-3.65%,99.4%,100%,0.975%,2.54%
Cc1cc(C)nc(SCC(=O)N2CCCCC2)n1,-13.6%,-20%,0.71%,97.4%,101%,2.34%,0.74%
CCn1c(C(=O)NC(C)c2ccc3c(c2)OCCO3)cc2sccc21 (stereo not drawn),-7.09%,-9.22%,-0.14%,96.1%,82%,1.62%,3.22%
Cc1cccc(Cn2c(SCCN3CCOCC3)nc3c2c(=O)n(C)c(=O)n3C)c1,1.68%,1.63%,-2.36%,103%,91%,0.9%,5.93%
O=C(Nn1c(=S)[nH]c2ccccc2c1=O)c1ccncc1,6.51%,-5.44%,-2.87%,91.9%,90.5%,1.75%,4.74%
CC(C)(C)NC(=O)CSc1nc(O)cc(=O)n1-c1ccccc1F,-5.45%,-3.51%,-0.7%,95.5%,101%,0.91%,1.87%
COC(=O)Cn1cnc2c(nnn2-c2cccc(Cl)c2)c1=O,-0.625%,0.135%,1.53%,108%,99.4%,1.28%,-1.59%
COC(=O)c1ccc(COc2ccc3c(C)c(C)c(=O)oc3c2)o1,-4.33%,-4.88%,-0.68%,101%,105%,1.5%,5.89%
Cc1cccc(N2CC(c3nc4ccccc4n3C)CC2=O)c1C (stereo not drawn),-8.87%,3.04%,-3.04%,104%,95.2%,1.46%,3.58%
O=C(CN1CCN(c2ncccn2)CC1)N1CCN(C(c2ccccc2)c2ccccc2)CC1,-1.1%,-2.38%,-3.26%,84.8%,85%,1.64%,0.61%

Compound,growth inhibition [1],growth inhibition [2],viability increase [3],viability [4],viability [5],inhibition [6],RAM network inhibition [7]
CC(C)OCCCNC(=O)c1ccc2c(c1)ncn2C1CCCC1,-12.5%,-6.74%,-2.69%,102%,97.5%,1.38%,1.62%
Clc1ccc(Cn2cc(/C=N/n3cnnc3)c3ccccc32)cc1,9.77%,30.9%,-7.71%,64.5%,62.3%,1.48%,3%
CC(=O)NCCc1ccc(S(=O)(=O)N2CCCC2)cc1,-6.14%,1.21%,0.04%,96.2%,96%,3.39%,3.82%
O=C(Nc1c(C(=O)O)oc2ccc(Br)cc12)c1ccccc1,-34%,2.99%,-3.96%,101%,99.5%,2.95%,-2.35%
COc1ccc(OC)c(-c2nc(C(N)=O)c3[nH]c(=O)n(-c4ccc(F)cc4)c3n2)c1,-0.485%,-10.4%,-2.73%,95.4%,103%,2.46%,0.16%
Cc1nc2ccc(S(=O)(=O)NC(C(=O)N3CCC(C)CC3)C(C)C)cc2s1 (stereo not drawn),-13.4%,-2.64%,-2.02%,93.9%,89%,2.38%,2.55%
O=C(c1ccccc1)n1nc(-c2ccccc2)nc1NCc1ccco1,-15.5%,-17%,0.43%,96.7%,98.1%,2.25%,6.58%
COc1cc(NC(=O)c2cc3c(C)nc4ccccc4c3o2)cc(OC)c1OC,7.32%,13.2%,-5.18%,86.2%,86.7%,0.93%,0.97%
O=C(NCc1cccs1)C1CCCN1S(=O)(=O)c1ccccc1F (stereo not drawn),-2.45%,-6.33%,-0.97%,102%,90.7%,0.91%,2.5%
CC(=O)c1c(C)cc(C)c(CSc2nc(C)cc(=O)[nH]2)c1C,2.49%,19.8%,0.08%,83%,74.2%,0.245%,2.49%
Cc1ccccc1-n1nc2c(c1NC(=O)c1cccc(F)c1)CS(=O)C2 (stereo not drawn),-8.75%,5.54%,0.96%,98.8%,98.5%,0.835%,7.75%
CC1CCc2nc3ccc(S(=O)(=O)N4CCC(C(=O)NC5CCCC5)CC4)cc3c(C(=O)O)c2C1 (stereo not drawn),-0.78%,10.5%,-2.1%,94.8%,95.4%,1.08%,3.59%
O=C(O)c1cccc2c1C(=O)N(C1CCCCC1)C2,-18.8%,-5.79%,-1.27%,104%,98.3%,1.97%,6.19%
CCOC(=O)CSc1nnc(CSc2nc(N)c3c(C)c(C)sc3n2)n1-c1ccccc1,14.1%,53.5% (active),-2.13%,94.8%,96.2%,0.985%,5.21%
CCOC(=O)C1CCCN(C(=O)Cc2c(C(=O)O)[nH]c3ccccc23)C1 (stereo not drawn),-7.59%,-0.39%,-0.1%,97.3%,96.9%,0.53%,3.59%
Cc1csc(C(C#N)C(=O)c2cc3ccccc3o2)n1 (stereo not drawn),-21.6%,-8.8%,-0.75%,93.7%,85.3%,2.67%,0.32%
O=C(c1ccc(CS(=O)(=O)c2c(Cl)cccc2Cl)o1)N1CCN(c2ccccn2)CC1,-4.86%,-8.68%,-3.07%,97.8%,93.1%,-0.07%,3.34%
CCn1c(=O)cc(OCC(=O)N2CCc3ccccc32)c2ccccc21,-19%,-15.4%,-3.92%,96.1%,89.9%,2.09%,3.25%
O=P(O)(CN1CCCCC1)C1CCCCC1O (stereo not drawn),-11.2%,-3.29%,-1.71%,105%,104%,0.06%,1.57%
Cc1oc2cc(O)ccc2c(=O)c1Oc1ccccc1Br,-15.9%,-12.2%,-3.45%,94%,84.4%,1.68%,2.42%
CCOC(=O)N1CCC(NC(=O)c2cc3c(-c4ccccc4F)nn(C)c3s2)CC1,-7.38%,-13.5%,-3.97%,75.6%,84.2%,1.74%,0.42%
CC1CN(S(=O)(=O)c2ccc(C(=O)Nc3nnc(-c4ccc5c(c4)CCCC5)o3)cc2)CC(C)O1 (stereo not drawn),-19.1%,1.69%,-5.17%,21.1% (active),19.7% (active),1.67%,5.1%
CCCCC(=O)Nc1ccc(Br)cc1C(=O)O,5.08%,-10.9%,0.11%,89.9%,97.8%,1.95%,-1.59%
O=C(Cc1cc(=O)[nH]c(=O)[nH]1)NCC1CCCO1 (stereo not drawn),7.33%,-1.15%,0.94%,106%,104%,0.945%,2.29%
